Measurements taken from ChEMBL document CHEMBL2046398, “Optimization of (2,3-dihydro-1-benzofuran-3-yl)acetic acids: discovery of a non-free fatty acid-like, highly bioavailable G protein-coupled receptor 40/free fatty acid receptor 1 agonist as a glucose-dependent insulinotropic agent” (J Med Chem, 2012).
The source made the active and inactive calls. The calls are words filed in the database; no cut-off is given here.

Tests used:
[1] = biological target: T1, Free fatty acid receptor 1 (Homo sapiens, UniProt O14842); assay: Agonist activity at human GP40 receptor expressed in CHO cells assessed as increase in intracellular calcium level for 90 secs by FLIPR assay in the presence of 0.1% BSA; type: functional, cell-based
[2] = biological target: T1, Free fatty acid receptor 1; assay: Agonist activity at human GP40 receptor expressed in CHO cells assessed as increase in intracellular calcium level at 10 uM for 90 secs by FLIPR assay in the presence of 0.1% BSA relative to gamma-linolenic acid; type: functional, cell-based
Outline: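 CHO dhfr cells stably expressing human GPR40/FFA1 (NM_005303) plated overnight at 37 °C, 5% CO₂, then loaded 60 min at 37 °C with Fluo 4 AM (2.5 μg/mL), 2.5 mmol/L probenecid and 0.1% fatty acid-free BSA. Ca²⁺ rise after compound addition read on FLIPR Tetra for 90 s. Activity = (test − vehicle)/(10 μM γ-linolenic acid − vehicle) × 100.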

[3] = biological target: T1, Free fatty acid receptor 1; assay: Displacement of 3-[4-({2',6'-dimethyl-6-[(4-[3H])-phenylmethoxy]biphenyl-3-yl}methoxy)phenyl]propanoic acid from human GPR40 expressed in CHO cells after 90 mins by liquid scintillation counting in the presence of 0.2% BSA; type: cell-based
Outline: (§1)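 Membranes came from CHO lines stably expressing human or rat GPR40/FFA1. Assay buffer was 25 mmol/L Tris-HCl pH 7.5 with 5 mmol/L EDTA, protease inhibitors, 0.05% CHAPS and 0.2% fatty-acid-free BSA. Compounds competed with 2 or 6 nmol/L tritiated phenylpropanoic acid ligand for 90 min at room temperature. Bound ligand was filtered and counted by scintillation. Nonspecific binding used 10 μmol/L unlabeled ligand. IC50 was converted to Ki by Cheng–Prusoff using the measured Kd.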

[4] = biological target: Free fatty acid receptor 1 (Rattus norvegicus, UniProt Q8K3T4); assay: Displacement of 3-[4-({2',6'-dimethyl-6-[(4-[3H])-phenylmethoxy]biphenyl-3-yl}methoxy)phenyl]propanoic acid from rat GPR40 expressed in CHO cells after 90 mins by liquid scintillation counting in the presence of 0.2%BSA; type: cell-based; outline: as §1
HepG2 = assay: Induction of apoptosis in human HepG2 cells assessed as caspase 3/7 activity at 30 uM after 1 day by CaspaseGlo assay relative to staurosporine; type: cell-based; conditions: hepg2, 24 h
Outline: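 HepG2 cells were seeded at 2 × 10⁴ cells/well. They were exposed to compounds for 1 day in DMEM with 0.5% FBS, 2 mM L-glutamine and 1 mM pyruvate. Caspase-3/7 was read by Caspase-Glo luminescence, n = 3. Values are % = (RLU compound − RLU 1% DMSO)/(RLU 30 μM staurosporine − RLU 1% DMSO) × 100.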

[5] = Lipophilicity, log D of the compound at pH 7.4 by HPLC analysis; type: physicochemical; conditions: buffer
Outline: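 Log D at pH 7.4 was estimated from HPLC relative retention time against standard compounds.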

Rattus norvegicus [6] = assay: Insulinotropic activity in po dosed Goto-Kakizaki rat assessed as increase in plasma insulin secretion administered 1 hr prior to glucose-challenge by oral glucose tolerance test; type: functional
Outline: (§2)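 Male GK rats, 41 weeks old, were fasted overnight. They received compound suspended in 0.5% methylcellulose orally, 1–10 mg/kg, 1 h before a 1 g/kg oral glucose load. Tail-vein blood was taken pre-dose, at 0 min and at 10, 30, 60 and 120 min. Plasma glucose was read by autoanalyzer and insulin by radioimmunoassay, with AUC0–120min. n = 6. Williams/Shirley–Williams tests versus vehicle.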

Rattus norvegicus [7] = assay: Insulinotropic activity in po dosed Goto-Kakizaki rat assessed as decrease in plasma glucose level administered 1 hr prior to glucose-challenge by oral glucose tolerance test; type: functional; outline: as §2
Rattus norvegicus [8] = assay: Insulinotropic activity in Goto-Kakizaki rat assessed as increase in plasma insulin secretion at 1 to 10 mg/kg, po administered 1 hr prior to glucose-challenge by oral glucose tolerance test; type: functional, organism-based; conditions: TDE = time-dependent effect; outline: as §2
Rattus norvegicus [9] = assay: Insulinotropic activity in Goto-Kakizaki rat assessed as decrease in plasma glucose level at 1 to 10 mg/kg, po administered 1 hr prior to glucose-challenge by oral glucose tolerance test; type: functional, organism-based; conditions: TDE = time-dependent effect; outline: as §2
Rattus norvegicus [10] = assay: Insulinotropic activity in Goto-Kakizaki rat assessed as increase in plasma insulin secretion at 1 to 10 mg/kg, po after 1 hr measured at glucose charge (0 mins)
Rattus norvegicus [11] = assay: Insulinotropic activity in po dosed fasted Wistar fatty rat assessed as […] administered 4 hr prior to glucose-challenge by oral glucose tolerance test relative to vehicle control; type: functional
Outline: (§3)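 Female Wistar fatty rats, 12–17 weeks old, were fasted overnight. They were dosed orally with compound in 0.5% methylcellulose 1 h (1 mg/kg) or 4 h (3 mg/kg) before a 1 g/kg oral glucose load. Plasma glucose was sampled to 120 min, n = 6. Effective dose was defined by statistical significance on plasma glucose AUC versus vehicle.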

Rattus norvegicus [12] = assay: Insulinotropic activity in po dosed fasted Wistar fatty rat assessed as […] administered 1 hr prior to glucose-challenge by oral glucose tolerance test relative to vehicle control; type: functional; outline: as §3

Sequence of Free fatty acid receptor 1 (Rattus norvegicus, UniProt Q8K3T4) (Q8K3T4 whole entry): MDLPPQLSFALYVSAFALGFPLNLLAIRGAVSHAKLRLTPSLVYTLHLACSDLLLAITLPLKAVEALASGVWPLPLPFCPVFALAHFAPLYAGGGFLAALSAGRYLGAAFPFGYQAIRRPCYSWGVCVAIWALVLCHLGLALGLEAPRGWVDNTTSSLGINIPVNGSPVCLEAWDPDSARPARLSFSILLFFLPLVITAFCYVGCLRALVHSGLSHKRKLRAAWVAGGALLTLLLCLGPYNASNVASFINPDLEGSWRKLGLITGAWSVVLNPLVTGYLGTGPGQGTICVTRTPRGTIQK
T1 sequence (O14842 whole entry): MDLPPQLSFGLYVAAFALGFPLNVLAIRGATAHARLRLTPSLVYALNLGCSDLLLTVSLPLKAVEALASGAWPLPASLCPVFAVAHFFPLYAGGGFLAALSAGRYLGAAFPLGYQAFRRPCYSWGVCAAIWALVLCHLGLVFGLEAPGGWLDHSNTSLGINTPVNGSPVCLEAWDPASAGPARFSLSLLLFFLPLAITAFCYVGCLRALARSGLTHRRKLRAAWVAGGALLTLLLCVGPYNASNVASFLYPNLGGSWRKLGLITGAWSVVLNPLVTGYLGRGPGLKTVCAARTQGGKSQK

| Compound | EC50 [1] | Efficacy [2] | Ki [3] | Ki [4] | Activity (HepG2) | logD [5] | Activity (Rattus norvegicus [6]) | Activity (Rattus norvegicus [7]) | Activity (Rattus norvegicus [8]) | Activity (Rattus norvegicus [9]) | Activity (Rattus norvegicus [10]) | ED (Rattus norvegicus [11]) | ED (Rattus norvegicus [12]) | minimal effective dose (Rattus norvegicus [6]; read-out: MED) | minimal effective dose (Rattus norvegicus [7]; read-out: MED) |
| --- | --- | --- | --- | --- | --- | --- | --- | --- | --- | --- | --- | --- | --- | --- | --- |
| Cc1cc(OCCCN2CCCC2=O)cc(C)c1-c1cccc(COc2ccc3c(c2)OC[C@H]3CC(=O)O)c1 | 17 nM | 107% | 31 nM | 170 nM | 3.9% | 3.22 |  |  |  |  |  |  |  |  |  |
| Cc1cc(OCCCS(C)(=O)=O)cc(C)c1-c1cccc(COc2ccc3c(c2)OC[C@H]3CC(=O)O)c1 [listing 1 of 2 here] |  | 107% |  |  |  |  | Dose-dependent effect | Dose-dependent effect | tde | tde | Active |  |  |  |  |
| Cc1cc(OC2CCN(C)CC2)cc(C)c1-c1cccc(COc2ccc3c(c2)OC[C@H]3CC(=O)O)c1.Cl | 19 nM | 107% | 8.8 nM | 66 nM | -1.3% | 3.1 |  |  |  |  |  | inactive |  |  |  |
| Cc1cc(OCCCS(C)(=O)=O)c(Cl)c(C)c1-c1cccc(COc2ccc3c(c2)OC[C@H]3CC(=O)O)c1 | 16 nM | 104% | 19 nM | 110 nM | 8.3% | 3.07 |  |  |  |  |  |  |  |  |  |
| Cc1nc(C)c(COc2cc(C)c(-c3cccc(COc4ccc5c(c4)OC[C@H]5CC(=O)O)c3)c(C)c2)s1 | 18 nM | 107% | 12 nM | 360 nM | 23.1% | 4.27 |  |  |  |  |  |  |  |  |  |
| Cc1cc(OCC2(O)CCS(=O)(=O)CC2)cc(C)c1-c1cccc(COc2ccc3c(c2)OC[C@H]3CC(=O)O)c1 | 13 nM | 107% | 24 nM | 170 nM | -1.8% | 2.43 |  |  |  |  |  | 3 mg/kg | inactive |  |  |
| Cc1cc(OCCCS(C)(=O)=O)cc(C)c1-c1cccc(COc2ccc3c(c2)OC[C@H]3CC(=O)O)c1.O |  |  |  |  |  |  |  |  |  |  |  | 3 mg/kg | 1 mg/kg | 10 mg/kg | 3 mg/kg |
| Cc1cc(OC2CCS(=O)(=O)CC2)cc(C)c1-c1cccc(COc2ccc3c(c2)OC[C@@H]3CC(=O)O)c1 | 290 nM | 103% | 300 nM | 510 nM | 1.3% | 2.84 |  |  |  |  |  |  |  |  |  |
| Cc1cc(OCC2(C)COC2)cc(C)c1-c1cccc(COc2ccc3c(c2)OCC3CC(=O)O)c1 (racemic) | 24 nM | 103% | 21 nM | 83 nM | 23.6% | 3.86 |  |  |  |  |  |  |  |  |  |
| CCOCCOc1cc(C)c(-c2cccc(COc3ccc4c(c3)OC[C@@H]4CC(=O)O)c2)c(C)c1 |  | 103% |  | 7400 nM | 10.5% | 3.86 |  |  |  |  |  |  |  |  |  |
| CCS(=O)(=O)CCOc1cc(C)c(-c2cccc(COc3ccc4c(c3)OC[C@H]4CC(=O)O)c2)c(C)c1 | 14 nM | 107% | 37 nM | 170 nM | -1.3% | 2.73 |  |  |  |  |  | 3 mg/kg |  |  |  |
| CCOCCOc1cc(C)c(-c2cccc(COc3ccc4c(c3)OCC4CC(=O)O)c2)c(C)c1 (racemic) |  | 103% |  | 300 nM | 3.2% | 3.83 |  |  |  |  |  |  |  |  |  |
| Cc1cc(OCC2(C)COC2)cc(C)c1-c1cccc(COc2ccc3c(c2)OC[C@@H]3CC(=O)O)c1 | 270 nM | 103% | 270 nM | 2200 nM | 20.9% | 3.88 |  |  |  |  |  |  |  |  |  |
| Cc1cc(OCc2cccc3nccn23)cc(C)c1-c1cccc(COc2ccc3c(c2)OC[C@H]3CC(=O)O)c1 | 17 nM | 107% | 15 nM | 190 nM | 17.7% | 3.8 |  |  |  |  |  |  |  |  |  |
| Cc1cc(OC2CCS(=O)(=O)CC2)c(F)c(C)c1-c1cccc(COc2ccc3c(c2)OC[C@H]3CC(=O)O)c1 | 19 nM | 104% | 31 nM | 270 nM | 7.9% | 2.95 |  |  |  |  |  |  |  |  |  |
| Cc1c(Cl)c(OCCCS(C)(=O)=O)c(Cl)c(C)c1-c1cccc(COc2ccc3c(c2)OC[C@H]3CC(=O)O)c1 | 17 nM | 104% | 12 nM | 59 nM | 16.1% | 3.53 |  |  |  |  |  |  |  |  |  |
| Cc1cc(OCC2(C)COC2)cc(C)c1-c1cccc(COc2ccc3c(c2)OC[C@H]3CC(=O)O)c1 | 18 nM | 103% | 25 nM | 110 nM | 21.1% | 3.88 |  |  |  |  |  |  |  |  |  |
| Cc1c(C)c(-c2cccc(COc3ccc4c(c3)OC[C@H]4CC(=O)O)c2)c(C)c(C)c1OCCCS(C)(=O)=O | 18 nM | 104% | 33 nM | 120 nM | -1.1% | 3.12 |  |  |  |  |  |  |  |  |  |
| Cc1c(C)c(-c2cccc(COc3ccc4c(c3)OC[C@H]4CC(=O)O)c2)c(C)c(C)c1OC1CCS(=O)(=O)CC1 | 29 nM | 104% | 40 nM | 400 nM | 12.3% | 3.35 |  |  |  |  |  |  |  |  |  |
| CCOCCOc1cc(C)c(-c2cccc(COc3ccc4c(c3)OC[C@H]4CC(=O)O)c2)c(C)c1 |  | 103% |  | 240 nM | 1.5% | 3.86 |  |  |  |  |  |  |  |  |  |
| Cc1cc(OC2CCS(=O)(=O)CC2)cc(C)c1-c1cccc(COc2ccc3c(c2)OC[C@H]3CC(=O)O)c1 | 22 nM | 103% | 36 nM | 170 nM | -2.5% | 2.75 |  |  |  |  |  | 3 mg/kg | 1 mg/kg |  |  |
| Cc1cc(OCCCS(C)(=O)=O)cc(C)c1-c1cccc(COc2ccc3c(c2)OC[C@H]3CC(=O)O)c1 [listing 2 of 2 here] |  |  |  |  | -2.1% | 2.58 |  |  |  |  |  |  |  |  |  |
| CCc1cc(OCCCS(C)(=O)=O)cc(CC)c1-c1cccc(COc2ccc3c(c2)OC[C@H]3CC(=O)O)c1 | 17 nM | 104% | 11 nM | 56 nM | 12.4% | 3.17 |  |  |  |  |  |  |  |  |  |
| Cc1cc(OCCCS(C)(=O)=O)c(F)c(C)c1-c1cccc(COc2ccc3c(c2)OC[C@H]3CC(=O)O)c1 | 16 nM | 104% | 18 nM | 200 nM | -1.1% | 2.68 |  |  |  |  |  | 3 mg/kg | 1 mg/kg |  |  |
| Cc1cc(OC2CCS(=O)(=O)CC2)cc(C)c1-c1cccc(COc2ccc3c(c2)OCC3CC(=O)O)c1 (racemic) | 39 nM | 103% | 83 nM | 210 nM | 0.4% | 2.77 |  |  |  |  |  |  |  |  |  |
